Assay results from article PMC7096758 (Heliyon, 2020).

Columns and labels:
[1] = Cytotoxicity in mammalian cells; assay type: cell-based, BALB/c mice; settings: BALB/c, mouse, bone marrow-derived macrophages (BMDM)
Summary of the method: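 Bone-marrow cells from BALB/c mice were differentiated for 7 days at 37 °C, 5% CO2. The medium was DMEM with 10% FBSi, 1% NEAA and 10% L929-conditioned medium. The resulting macrophages were exposed to test compound at up to 40 μM for 24 h. Viability was measured by resazurin assay. CC50 was calculated from percent viability relative to untreated control.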

[2] = test system: L. major promastigotes; assay: Activity against promastigotes; assay type: cell-based; settings: Leishmania major, 24 h, read-out: IC50 L. major (P)
Summary of the method: (§1)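 Promastigotes of L. major MHOM/SA/85/JISH118 or L. amazonensis MHOM/BR/LTB0016 were kept at 25 °C for at most 10 passages in Schneider's with 10% FBSi, 2% human urine and 5 mM HEPES. Late-exponential cells were seeded at 3×10^6 cells/mL. They were treated 24 h with test compound (DMSO stock diluted in Schneider's), in triplicate. Controls were 0.5% DMSO and amphotericin B. Resazurin read-out; IC50 fitted.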

[3] = test system: L. amazonensis promastigotes; assay: Activity against promastigotes; assay type: cell-based; settings: Leishmania amazonensis, 24 h, read-out: IC50 L. amazonensis (P)
Summary of the method: as §1

[4] = test system: L. infantum promastigotes; assay: Activity against promastigotes; assay type: cell-based; settings: Leishmania infantum, 24 h, read-out: IC50 L. infantum (P)
Summary of the method: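 L. infantum MHOM/MA/67/ITMAP263 promastigotes were grown at 25 °C for at most 10 passages in RPMI with 10% FBSi and 5 mM HEPES, pH 7.4. Late-exponential cells were seeded at 3×10^6 cells/mL and exposed for 24 h to test compound (DMSO stock diluted in RPMI), in triplicate. Controls were 0.5% DMSO and amphotericin B. Resazurin fluorescence gave viability and IC50 was fitted.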

[5] = test system: L. infantum axenic amastigotes; assay: Activity against axenic amastigotes; assay type: cell-based; settings: Leishmania infantum, 24 h, read-out: IC50 L. infantum (AA)
Summary of the method: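 L. infantum axenic amastigotes came from parasites recently recovered from infected mouse spleen. They were kept at 37 °C, 5% CO2 in MAA with 20% iFBS, 2 mM Glutamax and 0.023 mM hemin. Cells were seeded at 1.5×10^5 per well in MAA20. Test compound was dissolved in DMSO and diluted in medium for 24 h, in triplicate. Controls were 0.5% DMSO and amphotericin B. Viability was read by resazurin fluorescence and IC50 fitted.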

[6] = test system: L. infantum intracellular amastigotes; assay: IC50 against Leishmania intracellular amastigotes in infected macrophages; assay type: cell-based, Leishmania infantum; settings: CC50 BMDM versus IC50 intracellular amastigotes
Summary of the method: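 Ratio of BMDM CC50 (resazurin, 24 h) to intracellular IC50. For IC50, BALB/c BMDM were infected 3 h with stationary-phase L. infantum promastigotes (10:1), then washed. After 24 h, test compound in DMEM was added for 24 h, with 0.5% DMSO and amphotericin B controls. Cells were fixed, DAPI/CellMask stained and imaged automatically. IC50 was derived from percent infected macrophages.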

| SMILES | CC50 at 24 h [1] [µM] | IC50 [2] [µM] | IC50 [3] [µM] | IC50 [4] [µM] | IC50 [5] [µM] | selectivity index [6] |
| --- | --- | --- | --- | --- | --- | --- |
| C[C@@H]1[C@H](O)[C@@H](C)/C=C/C=C/C=C/C=C/C=C/C=C/C=C/[C@H](O[C@@H]2O[C@H](C)[C@@H](O)[C@H](N)[C@@H]2O)C[C@@H]2O[C@](O)(C[C@@H](O)C[C@@H](O)[C@H](O)CC[C@@H](O)C[C@@H](O)CC(=O)O[C@H]1C)C[C@H](O)[C@H]2C(=O)O [Amphotericin B, reference compound] | 4.37 ± 0.97 | 0.17 ± 0.08 | 0.2 ± 0.06 | 0.18 ± 0.09 | 0.4 ± 0.3 |  |
| C/C=C(\CO)C(=O)OCc1ccc2c(c1)C(=O)CC(C)(C)O2 [Compound 12a, (2,2-dimethyl-4-oxochroman-6-yl)methyl (E)-2-(hydroxymethyl)but-2-enoate] |  | > 20 | > 20 | > 20 |  |  |
| C/C=C(\CO)C(=O)NCc1ccc2c(c1)C(=O)CC(C)(C)O2 [Compound 13a, (E)-N-((2,2-dimethyl-4-oxochroman-6-yl)methyl)-2-(hydroxymethyl)but-2-enamide] |  | > 20 | > 20 | > 20 |  |  |
| CCCCCCCCNCc1ccc2c(c1)C(=O)CC(C)(C)O2 [Compound 13c, 2,2-dimethyl-6-((octylamino)methyl)chroman-4-one] | 40.2 ± 5.7 |  |  |  | 25.3 ± 2.1 | 1.6 |
| C/C=C/C(=O)NCc1ccc2c(c1)C(=O)CC(C)(C)N2 [Compound 14b, (E)-N-((2,2-dimethyl-4-oxo-1,2,3,4-tetrahydroquinolin-6-yl)methyl)but-2-enamide] | > 40 | > 20 | > 20 | > 20 |  |  |
| C/C=C(\C)C(=O)NCc1ccc2c(c1)C(=O)CC(C)(C)N2 [Compound 14c, (E)-N-((2,2-dimethyl-4-oxo-1,2,3,4-tetrahydroquinolin-6-yl)methyl)-2-methylbut-2-enamide] | > 40 | > 20 | > 20 | > 20 |  |  |
| CC(C)=CC(=O)NCc1ccc2c(c1)C(=O)CC(C)(C)N2 [Compound 14d, N-((2,2-dimethyl-4-oxo-1,2,3,4-tetrahydroquinolin-6-yl)methyl)-3-methylbut-2-enamide] | > 40 | > 20 | > 20 | > 20 |  |  |
| CC1(C)CC(=O)c2cc(CNC(=O)C/C=C/c3ccccc3)ccc2N1 [Compound 14e, (E)-N-((2,2-dimethyl-4-oxo-1,2,3,4-tetrahydroquinolin-6-yl)methyl)-4-phenylbut-3-enamide] | > 40 | > 20 | 10 to 20 |  |  |  |
| CC1(C)CC(=O)c2cc(CNC(=O)/C=C/c3cccs3)ccc2N1 [Compound 14f, (E)-N-((2,2-dimethyl-4-oxo-1,2,3,4-tetrahydroquinolin-6-yl)methyl)-3-(thiophen-2-yl)acrylamide] | > 40 | > 20 | > 20 | > 20 |  |  |
| C/C=C(\CO)C(=O)NCc1ccc2c(c1)C(=O)CC(C)(C)N2 [Compound 14g, (E)-N-((2,2-dimethyl-4-oxo-1,2,3,4-tetrahydroquinolin-6-yl)methyl)-2-(hydroxymethyl)but-2-enamide] |  | > 20 | > 20 | > 20 |  |  |
| Cc1ccc(Cc2ccc3c(c2)C(=O)CC(C)(C)O3)cc1 [Compound 21, 2,2-dimethyl-6-(4-methylbenzyl)chroman-4-one] |  | > 20 | > 20 | > 20 |  |  |
